The record followed here is article PMC12814486 (Bioorganic & medicinal chemistry, 2025).

≈ marks a conversion by molar mass, not a printed value.

One data set has as its target T1, human FAAH (Homo sapiens, UniProt O00519).
T1 sequence (O00519 1-579): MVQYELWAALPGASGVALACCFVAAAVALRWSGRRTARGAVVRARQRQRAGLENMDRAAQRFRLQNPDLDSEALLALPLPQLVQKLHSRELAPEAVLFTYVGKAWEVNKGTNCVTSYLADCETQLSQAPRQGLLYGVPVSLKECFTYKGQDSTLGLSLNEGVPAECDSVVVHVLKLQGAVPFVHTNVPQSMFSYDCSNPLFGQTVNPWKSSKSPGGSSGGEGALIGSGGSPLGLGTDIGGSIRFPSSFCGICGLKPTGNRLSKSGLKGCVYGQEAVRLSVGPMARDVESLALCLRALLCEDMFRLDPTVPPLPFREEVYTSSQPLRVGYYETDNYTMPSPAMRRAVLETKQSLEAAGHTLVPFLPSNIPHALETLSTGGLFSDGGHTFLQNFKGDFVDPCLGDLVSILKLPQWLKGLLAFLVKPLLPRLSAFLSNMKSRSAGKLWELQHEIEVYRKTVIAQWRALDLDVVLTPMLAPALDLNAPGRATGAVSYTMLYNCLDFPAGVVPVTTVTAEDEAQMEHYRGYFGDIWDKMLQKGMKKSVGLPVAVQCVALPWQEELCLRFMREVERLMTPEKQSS
Nature of the data set: FAAH inhibition assay. The format is biochemical.

Another data set is described as follows: Solubility assay. The format is physicochemical. The note with it: sodium phosphate buffer, pH 7.4, aqueous buffer, kinetic from dmso stock.
A short description of data set [1]: Microsomal stability assay in liver microsomes. The format is in vitro ADME. The note with it: rat, pH 7.4. The procedure, abridged: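 Test compound was taken from a 1 mM DMSO stock. It was preincubated 5 min at 37 °C with liver microsomes in 0.1 M phosphate buffer, pH 7.4. Reaction was started with an NADPH regenerating system (glucose-6-phosphate, NADPH, glucose-6-phosphate dehydrogenase, MgCl2) and quenched with methanol at 0, 10, 20, 30 and 60 min. Samples were centrifuged and read by LC-MS SIM as peak area ratio to internal standard. k = negative slope of ln ratio vs time; CLint = k/P (P = protein concentration). Duplicates or triplicates were averaged.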
For orientation: Liver microsomes are vesicles of endoplasmic reticulum, rich in cytochrome P450 enzymes.

A further data set concerns the target T2, 5-HT1A (Homo sapiens, UniProt P08908).
T2 sequence (P08908 1-422): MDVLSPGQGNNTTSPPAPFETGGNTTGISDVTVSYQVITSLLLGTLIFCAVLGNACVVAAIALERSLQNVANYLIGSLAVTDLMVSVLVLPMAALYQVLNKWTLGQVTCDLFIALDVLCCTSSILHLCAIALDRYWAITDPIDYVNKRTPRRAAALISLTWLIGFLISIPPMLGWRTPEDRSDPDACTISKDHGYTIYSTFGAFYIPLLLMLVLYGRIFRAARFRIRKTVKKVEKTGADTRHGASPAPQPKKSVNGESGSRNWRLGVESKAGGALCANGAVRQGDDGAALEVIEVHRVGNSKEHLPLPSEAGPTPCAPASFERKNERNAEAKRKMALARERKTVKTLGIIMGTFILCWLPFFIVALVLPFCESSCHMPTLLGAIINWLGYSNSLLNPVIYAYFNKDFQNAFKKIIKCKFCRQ
Nature of the data set: NIMH PDSP binding screen. The note with it: read-out: Inhibition (%) 5-HT1A.

Another data set deals with 5-HT1D (Homo sapiens, UniProt P28221). Nature of the data set: NIMH PDSP binding screen. The note with it: read-out: Inhibition (%) 5-HT1D.
A further data set deals with 5-HT2B (Homo sapiens, UniProt P41595). Nature of the data set: NIMH PDSP binding screen. The note with it: read-out: Inhibition (%) 5-HT2B.
The next data set addresses 5-HT4 (Homo sapiens, UniProt Q13639). Nature of the data set: NIMH PDSP binding screen. The note with it: read-out: Inhibition (%) 5-HT4.
The test system of a further data set is male Sprague-Dawley rats. Nature of the data set: Home cage wheel running. The format is in vivo, rat. The note with it: 3 mg/kg intraperitoneal, vs vehicle, n = 8/group.

Sequence of 5-HT2B (P41595 whole entry, species assumed): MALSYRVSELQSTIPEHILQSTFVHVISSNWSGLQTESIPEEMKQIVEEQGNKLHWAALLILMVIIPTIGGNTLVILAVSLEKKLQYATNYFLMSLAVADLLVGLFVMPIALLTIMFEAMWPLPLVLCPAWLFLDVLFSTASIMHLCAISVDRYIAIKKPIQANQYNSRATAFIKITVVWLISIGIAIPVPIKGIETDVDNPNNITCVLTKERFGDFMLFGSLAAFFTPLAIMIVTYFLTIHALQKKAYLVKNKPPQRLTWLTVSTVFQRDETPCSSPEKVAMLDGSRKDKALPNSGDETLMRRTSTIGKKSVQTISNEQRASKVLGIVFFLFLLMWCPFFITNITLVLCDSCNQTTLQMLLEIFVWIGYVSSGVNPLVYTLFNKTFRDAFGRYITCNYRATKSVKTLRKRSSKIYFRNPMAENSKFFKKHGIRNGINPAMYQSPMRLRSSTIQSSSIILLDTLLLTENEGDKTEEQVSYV
Sequence of 5-HT4 (Q13639 whole entry, species assumed): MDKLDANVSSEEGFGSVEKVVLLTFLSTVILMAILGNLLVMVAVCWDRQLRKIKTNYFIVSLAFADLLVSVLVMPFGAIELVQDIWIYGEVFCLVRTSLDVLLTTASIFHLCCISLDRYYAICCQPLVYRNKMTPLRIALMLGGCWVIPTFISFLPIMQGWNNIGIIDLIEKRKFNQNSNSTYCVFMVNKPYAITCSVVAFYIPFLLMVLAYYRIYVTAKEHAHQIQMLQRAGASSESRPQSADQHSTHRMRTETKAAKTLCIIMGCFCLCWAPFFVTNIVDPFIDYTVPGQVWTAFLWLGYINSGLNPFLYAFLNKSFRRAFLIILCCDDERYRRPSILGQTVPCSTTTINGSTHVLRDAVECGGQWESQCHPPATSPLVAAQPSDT
Sequence of 5-HT1D (P28221 whole entry, species assumed): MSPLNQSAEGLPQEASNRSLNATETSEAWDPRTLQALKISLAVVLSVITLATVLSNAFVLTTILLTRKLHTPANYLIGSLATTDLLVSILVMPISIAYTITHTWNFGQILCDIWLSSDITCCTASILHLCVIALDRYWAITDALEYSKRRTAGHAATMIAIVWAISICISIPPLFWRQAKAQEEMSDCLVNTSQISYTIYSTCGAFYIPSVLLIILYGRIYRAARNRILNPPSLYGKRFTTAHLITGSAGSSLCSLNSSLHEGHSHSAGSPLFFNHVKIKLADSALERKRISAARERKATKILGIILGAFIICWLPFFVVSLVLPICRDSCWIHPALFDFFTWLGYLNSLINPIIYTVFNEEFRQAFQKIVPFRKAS

As for `O=C(Nc1ccc(-c2cnc3ccccc3n2)cc1)C1CCN(S(=O)(=O)c2ccccc2Cl)CC1` [Compound 4m, 1-((2-chlorophenyl)sulfonyl)-N-(4-(quinoxalin-2-yl)phenyl)piperidine-4-carboxamide], inhibition on human FAAH was half-maximal at 2.9 nM (IC50). Besides, the solubility (usually the concentration that dissolves in the medium under given conditions) in the data set “Solubility assay” was 31 to 63 µM (≈ 15.7 to 31.9 µg/mL). In addition, the half-life (commonly the time needed for the level to fall by half in the phase considered) at 1 µM in data set [1] was 26 min. In addition, the microsomal CLint (usually a measure of how fast metabolising enzymes remove a compound, apart from limits set by blood flow) at 1 µM in data set [1] was 52.6 µL/min/mg. Also, the inhibition (as a rule, the change of the read-out against control, counted positive when it falls) at 10 µM at 5-HT1A is -18 ± 14.6%; on 5-HT1D, -8.07 ± 3.46%; at 5-HT2B, -4.41 ± 7.06%; on 5-HT4 it was 29.6 ± 23.2%. Moreover, the “wheel revolutions in the 15 min after drug injection” value with male Sprague-Dawley rats is on record as “significantly lower”.
